From PubChem
This excerpt belongs to a sample that is enriched for hits.
697 NFkB inh: lowers PMA/ionomycin-induced NF-kB signal in 697 B cells. inhibition, % at 4 µM. AID 435022. actives 0.33% (n = 330,000). 697 B-cell NF-kB luciferase reporter, 16 h; in the data active means inhibition above about 35%
CHOP inh: CHOP inhibition in unfolded protein response; inhibition, % at 10 µM; actives 3.8% (n = 220,000); AID 2732; CHO-K1 CHOP-promoter luciferase, tunicamycin-induced, 15-18 h;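 active means compounds that reduced the stress-induced luciferase reporter signal by more than about 70% of percent inhibition, limit read from the data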
UPR XBP1 act: adaptive UPR (XBP1) activation. CHO-XBP1 luciferase reporter, IRE1-XBP1 UPR activation, luminescence; percent of tunicamycin response, DMSO as zero. activation, % at 20 µM. actives 0.33% (n = 330,000);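 active means versus positive control, 20 µM dose yields 30% or more activation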
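Material: IRE1-XBP1 luciferase reporter CHO line / Quantity: one thousand reporter cells per well / Buffer or medium: F12 with 10% serum / Compound: 20 µM single concentration, DMSO 1% / Times: 6 h treatment, 37 °C / Detection: Steady-Glo luciferase glow luminescence, 10 min after reagent addition / Benchmarks: tunicamycin high, DMSO low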
Jurkat NFkB inh: inhibitors of the PMA/ionomycin-induced NF-kB reporter in Jurkat cells | inhibition, % at 4 µM | actives 0.53% (n = 330,000) | AID 435003 | PMA/ionomycin-induced NF-kB luciferase reporter, luminescence; in the data active means inhibition above about 50%
CHOP UPR activ: activators of apoptotic arm of unfolded protein response (CHOP); CHO-CHOP luciferase reporter, UPR activation, luminescence; percent of tunicamycin response over DMSO baseline; actives 0.34% (n = 330,000); AID 449763; activation, % at 10 µM;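 active means at 10 µM dose, activation of 40% or more, normalized to positive control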
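Evaluation: % reporter activation, DMSO baseline versus tunicamycin full activation; System: CHO-CHOP luciferase reporter cell line; Input: 500 cells/well; Incubation: 6 h compound treatment, 37 °C; Measured by: Steady-Glo luciferase luminescence; Dosing: one dose, 10 µM in 0.5% DMSO; Buffer or medium: F12 medium, 10% FBS; Benchmarks: positive tunicamycin 10 µg/mL, negative DMSO alone.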
697 NFkB conf: inhibitors of the PMA/ionomycin-induced NF-kB reporter in 697 B cells, retest; shares compounds with 697 NFkB inh; 697 B-cell NF-kB luciferase, 16 h; inhibition, % at 4 µM; AID 449746; actives 35% (n = 2,000); in the data active means inhibition mostly above about 28%, no sharp cut-off; inactive means mostly below about 22%
Of the large screens only hits and unclear results are named; the others gave an inactive call (follow-up assays come after a bar, where shown).

Cn1c(=O)[nH]c(=O)c2c1nc(N1CCOCC1)n2CCSc1nnnn1-c1ccccc1	697 NFkB inh 38 | 697 NFkB conf inactive
Cc1nnc(N2CCCC(C(=O)NCc3ccc(OC(C)C)cc3)C2)c2nn(-c3ccccc3)c(C)c12 (centres undefined)	none (no result: CHOP inh)
Cc1cccc2nc(-c3ccco3)c(Nc3ccccc3)n12	none
CCn1c(=O)cc(SCC(=O)N2CCN(C(=O)c3ccco3)CC2)c2ccccc21	697 NFkB inh 53 | 697 NFkB conf 38
CCOc1ccc(S(=O)(=O)NCc2cccnc2)cc1C(C)C	none (no result: CHOP inh)
CCc1ccc(OCc2nc(-c3ccccn3)no2)c(Br)c1	none | 697 NFkB conf inactive
O=c1cccc2c1c1cc[nH]c3ccc(=O)n2c31	697 NFkB inh 56 (no result: CHOP inh) | 697 NFkB conf 52
Cn1cc(C=C2C(=O)CC(C)(C)CC2=O)c2ccccc21	none
O=C1c2ccccc2C(=O)C1c1ccnc2ccccc12	CHOP inh 83 | 697 NFkB conf inactive
CCn1c(SCC(=O)Nc2ccc(-c3nc4ccc(C)cc4s3)cc2)nnc1-c1ccccc1	none | 697 NFkB conf inactive
COc1ccc(-c2ccc([C@H]3[C@H]4C=CC[C@@H](C)[C@@H]4C(=O)N3Cc3ccccc3)c(F)c2)cc1OC	none
N#CCSc1n[nH]c2nc3c(c(=O)n12)C1(CCCC1)Cc1ccccc1-3	697 NFkB inh 37.0 | 697 NFkB conf inactive
CC(C)[C@H](NC(=O)OCc1ccccc1)C(=O)OCc1cc(=O)oc2cc(O)ccc12	none (no result: CHOP inh)
CC1=CC(C)(C)n2c(O)c(N=NC(N)=S)c3cccc1c32	none
COCC(=O)N1CCC(Oc2ccc(C(=O)N(C)Cc3nccs3)cc2)CC1	none (no result: CHOP inh)
Cc1oc(-c2ccccc2Cl)nc1CSc1nc2c(c(=O)[nH]1)CCC2	697 NFkB inh 40.6 | 697 NFkB conf inactive
COc1cc(OC)cc(-c2nnc(Nc3nc4c(F)cccc4s3)o2)c1	697 NFkB inh 39 | 697 NFkB conf inactive
Cc1sc(NC(=O)c2ccco2)c(C(c2cccnc2)N2CCC(C)CC2)c1C (centres undefined)	697 NFkB inh 36 | 697 NFkB conf inactive
COC(=O)c1c(SCC(=O)Nc2ccc(C)c(C)c2)nc(=O)[nH]c1C	none
Cc1ccc(NC(=O)C(C)OC(=O)CCC2CCCCC2)cc1 (centres undefined)	none (no result: CHOP inh)
Cc1ccc(NC(=O)Cn2c(O)c(N=NC(N)=S)c3ccccc32)cc1	697 NFkB inh 39.8, UPR XBP1 act 59.8 (no result: CHOP inh) | 697 NFkB conf inactive
CCn1c(CSc2nc3ccccc3s2)nnc1SCC(=O)c1ccc(Cl)cc1	none
COc1ccccc1NC(=O)CSc1nnc(-c2ccncc2)o1	none
COc1ccc(/C=C2\SC(=S)N(CCC(=O)Nc3ccc(C(=O)O)cc3)C2=O)cc1OC	697 NFkB inh 35 (no result: CHOP inh) | 697 NFkB conf 31
Cc1ccc(-c2c[n+]3c(n2-c2ccccc2)SCC3)cc1	697 NFkB inh 39 | 697 NFkB conf 42
Cn1c(=O)cc(OCCCC(=O)NCc2ccccn2)c2ccccc21	697 NFkB inh 36.5 | 697 NFkB conf 31.2
COc1ccc(CC(=O)OCC(=O)NC2CCCC(C)C2C)cc1OC (centres undefined)	none (no result: CHOP inh)
Cc1cccc(Cl)c1NC(=O)N1CCCN(c2ncccc2[N+](=O)[O-])CC1	none
Cc1nc(N)sc1-c1csc(Nc2ccccn2)n1	none (no result: 697 NFkB inh, UPR XBP1 act, Jurkat NFkB inh, CHOP UPR activ)
CNC(=O)c1cc(Nc2nnc(-c3ccc(O)cc3)c3ccccc23)ccc1OC	697 NFkB inh 35 | 697 NFkB conf 29
Clc1ccc(-c2cn3cc(Cl)ccc3n2)cc1	none (no result: CHOP inh) | 697 NFkB conf inactive
Cc1oc(-c2ccccc2Cl)nc1CSCC(=O)N1CCCC1	none (no result: CHOP inh) | 697 NFkB conf inactive
CCCCC1=CC2=C(c3ccco3)C(=O)C(C)(OC(=O)c3ccc(OC)cc3)C(=O)C2=CN1CCOC (centres undefined)	none
COc1ccc(C2C3=C(CCCC3=O)Nc3nc(-c4cc(OC)c(OC)c(OC)c4)nn32)cc1OC (centres undefined)	697 NFkB inh 38 | 697 NFkB conf inactive
CCc1ccc(NC(=O)CSc2nc(=O)n(CCN(C)C)c3c2CCCC3)cc1	none (no result: CHOP inh)
